Experiments:
Type in all cases: functional
MOLT-4 = experiment: Growth inhibition of human MOLT4 cells incubated for 48 hrs by sulforhodamine B assay; settings: MOLT-4, 48 h
Procedure, shortened: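 NCI-60 five-dose SRB assay in RPMI 1640 with 5% FBS, 37 °C, 5% CO2. Compound given at five tenfold dilutions, 0.01–100 µM, for 48 h. Adherent cells fixed with TCA, suspension cells with 16% final TCA. Bound SRB read at 515 nm and growth calculated against time-zero and untreated controls. GI50 taken from dose–response curves as the concentration giving a 50% decrease in net cell growth.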

SR = experiment: Growth inhibition of human SR cells incubated for 48 hrs by sulforhodamine B assay
Procedure, shortened: (§1)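 NCI-60 five-dose SRB assay. Cells were exposed for 48 h to tenfold dilutions of 0.01, 0.1, 1, 10 and 100 µM, in RPMI 1640 with 5% FBS. Plates fixed with TCA at the time of drug addition served as the time-zero reference. GI50 is the concentration giving a 50% reduction in net growth. TGI is total growth inhibition. LC50 is a net 50% loss of the initial cells.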

HOP-92 = experiment: Growth inhibition of human HOP92 cells incubated for 48 hrs by sulforhodamine B assay; settings: HOP-92, 48 h
Procedure, shortened: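 NCI-60 five-dose assay, SRB end-point, same culture conditions. Compound is tested at tenfold dilutions of 0.01, 0.1, 1, 10 and 100 µM for 48 h at 37 °C, with DMSO/PBS vehicle controls. Percentage growth at each concentration is taken against untreated cells and a time-zero plate. GI50 is 50% net growth decrease, TGI is total growth inhibition, and LC50 is 50% loss of initial cells.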

SW-620 [1] = experiment: Growth inhibition of human SW620 cells incubated for 48 hrs by sulforhodamine B assay; settings: SW-620, 48 h; procedure, shortened: as §1
RXF 393 [2] = experiment: Growth inhibition of human RXF393 cells incubated for 48 hrs by sulforhodamine B assay; settings: RXF 393, 48 h; procedure, shortened: as §1
SK-MEL-2 = experiment: Growth inhibition of human SK-MEL-2 cells assessed as cell viability at 100 uM incubated for 48 hrs by sulforhodamine B assay; settings: SK-MEL-2, 48 h, read-out: Activity
Malme-3M = experiment: Growth inhibition of human MALME-3M cells assessed as cell viability at 100 uM incubated for 48 hrs by sulforhodamine B assay; settings: read-out: Activity
LOX IMVI = experiment: Growth inhibition of human LOXIMVI cells assessed as cell viability at 100 uM incubated for 48 hrs by sulforhodamine B assay; settings: read-out: Activity
SF-295 = experiment: Growth inhibition of human SF295 cells assessed as cell viability at 100 uM incubated for 48 hrs by sulforhodamine B assay; settings: SF-295, 48 h, read-out: Activity
HT-29 [3] = experiment: Growth inhibition of human HT-29 cells assessed as cell viability at 100 uM incubated for 48 hrs by sulforhodamine B assay; settings: HT-29, 48 h, read-out: Activity
NCI-H522 = experiment: Growth inhibition of human NCI-H522 cells assessed as cell viability at 100 uM incubated for 48 hrs by sulforhodamine B assay; settings: NCI-H522, 48 h, read-out: Activity
A549 = experiment: Growth inhibition of human A549/ATCC cells assessed as cell viability at 100 uM incubated for 48 hrs by sulforhodamine B assay; settings: A549, 48 h, read-out: Activity
Procedure, shortened: (§2)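 NCI-60 five-dose mode: five tenfold dilutions (0.01, 0.1, 1, 10, 100 µM) are applied for 48 h to cells in RPMI 1640 with 5% FBS at 37 °C. Endpoint is TCA fixation with sulforhodamine B read at 515 nm. % growth comes from the 0 h and control absorbances. GI50 is the concentration giving a 50% reduction in net cell growth.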

RXF 393 [4] = experiment: Growth inhibition of human RXF393 cells assessed as cell viability at 1 uM incubated for 48 hrs by sulforhodamine B assay; settings: RXF 393, 48 h, read-out: Activity
786-0 = experiment: Growth inhibition of human 786-0 cells assessed as cell viability at 1 uM incubated for 48 hrs by sulforhodamine B assay; settings: 786-0, 48 h, read-out: Activity; procedure, shortened: as §2
SW-620 [5] = experiment: Growth inhibition of human SW620 cells assessed as cell viability at 1 uM incubated for 48 hrs by sulforhodamine B assay; settings: SW-620, 48 h, read-out: Activity
HT-29 [6] = experiment: Growth inhibition of human HT-29 cells assessed as cell viability at 1 uM incubated for 48 hrs by sulforhodamine B assay; settings: HT-29, 48 h, read-out: Activity
OVCAR-5 = experiment: Growth inhibition of human OVCAR5 cells assessed as cell viability at 0.1 uM incubated for 48 hrs by sulforhodamine B assay; settings: OVCAR-5, 48 h, read-out: Activity
HCT-15 = experiment: Growth inhibition of human HCT15 cells assessed as cell viability at 0.1 uM incubated for 48 hrs by sulforhodamine B assay; settings: HCT-15, 48 h, read-out: Activity
HCC 2998 = experiment: Growth inhibition of human HCC2998 cells assessed as cell viability at 0.1 uM incubated for 48 hrs by sulforhodamine B assay; settings: HCC 2998, 48 h, read-out: Activity
MCF7 = experiment: Growth inhibition of human MCF7 cells assessed as cell viability at 0.001 uM incubated for 48 hrs by sulforhodamine B assay relative to control; settings: MCF7, 48 h, read-out: Activity
KM12 = experiment: Growth inhibition of human KM12 cells assessed as cell viability at 0.001 uM incubated for 48 hrs by sulforhodamine B assay relative to control; settings: KM12, 48 h, read-out: Activity
COLO 205 = experiment: Growth inhibition of human COLO205 cells assessed as cell viability at 0.001 uM incubated for 48 hrs by sulforhodamine B assay relative to control; settings: COLO 205, 48 h, read-out: Activity
NCI-H322M = experiment: Growth inhibition of human NCI-H322M cells assessed as cell viability at 0.001 uM incubated for 48 hrs by sulforhodamine B assay relative to control; settings: read-out: Activity
A498 = experiment: Growth inhibition of human A498 cells assessed as cell viability at 100 uM incubated for 48 hrs by sulforhodamine B assay; settings: A498, 48 h, read-out: Activity; procedure, shortened: as §2
[7] = read-out: LC50 (the source's name)
[8] = read-out: pLC50 (the source's name) (converted)

For `CC1=C(C(=O)OCc2ccccc2)C(c2ccc3c(c2)OCO3)n2c(nc3ccccc32)N1` (racemic), the GI50 (MOLT-4; read-out: GI50) was 0.75 µM, the CC50 (MOLT-4; [7]) was over 100 µM and the TGI (MOLT-4; read-out: TGI) was over 100 µM. For the same compound, the GI50 (MOLT-4; read-out: pGI50 (converted)) was 0.759 µM, the CC50 (MOLT-4; [8]) was over 100 µM and the TGI (MOLT-4; read-out: pTGI) was over 100 µM. The GI50 (SR; read-out: GI50) was 1.71 µM, the CC50 (SR; [7]) was over 100 µM and the TGI (SR; read-out: TGI) was over 100 µM. It also gave a GI50 (SR; read-out: pGI50 (converted)) of 1.7 µM, a CC50 (SR; [8]) of over 100 µM and a TGI (SR; read-out: pTGI) of over 100 µM. It also gave an LC50 (concentration killing 50% of initial cells) (HOP-92; read-out: LC50) of over 100 µM, a TGI (HOP-92; read-out: TGI) of over 100 µM and an LC50 (concentration killing 50% of initial cells) (HOP-92; read-out: pLC50 (converted)) of over 100 µM. The TGI (HOP-92; read-out: pTGI) was over 100 µM, the GI50 (SW-620 [1]; read-out: GI50) was 0.39 µM and the LC50 (concentration causing 50% net loss of initial cells) (SW-620 [1]; read-out: LC50) was over 100 µM. The TGI (SW-620 [1]; read-out: TGI) was over 100 µM, the GI50 (SW-620 [1]; read-out: pGI50 (converted)) was 0.389 µM and the LC50 (concentration causing 50% net loss of initial cells) (SW-620 [1]; read-out: pLC50 (converted)) was over 100 µM. The TGI (SW-620 [1]; read-out: pTGI) was over 100 µM, the GI50 (RXF 393 [2]; read-out: GI50) was 0.31 µM and the CC50 (RXF 393 [2]; [7]) was over 100 µM. The TGI (RXF 393 [2]; read-out: TGI) was over 100 µM, the GI50 (RXF 393 [2]; read-out: pGI50 (converted)) was 0.302 µM and the CC50 (RXF 393 [2]; [8]) was over 100 µM. The TGI (RXF 393 [2]; read-out: pTGI) was over 100 µM, the viability at 100 µM (SK-MEL-2) was 37% and the viability at 100 µM (Malme-3M) was 20%. For the same compound, the viability at 100 µM (LOX IMVI) was 32%, the viability at 100 µM (SF-295) was 8% and the viability at 100 µM (HT-29 [3]) was 5%. The viability at 100 µM (NCI-H522) was -8%, the viability at 100 µM (A549) was 10% and the viability at 1 µM (RXF 393 [4]) was 7%. The viability at 1 µM (786-0) was 27%, the viability at 1 µM (SW-620 [5]) was 23% and the viability at 1 µM (HT-29 [6]) was 8%. The viability at 0.1 µM (OVCAR-5) was 100%, the viability at 0.1 µM (HCT-15) was 84% and the viability at 0.1 µM (HCC 2998) was 96%. It also gave a viability at 0.001 µM (MCF7) of 86%, a viability at 0.001 µM (KM12) of 91% and a viability at 0.001 µM (COLO 205) of 95%. The viability at 0.001 µM (NCI-H322M) was 96% and the viability at 100 µM (A498) was 37%.
